Test results taken from ChEMBL document CHEMBL3352673, “Novel inhibitors of the high-affinity L-proline transporter as potential therapeutic agents for the treatment of cognitive disorders” (Bioorg Med Chem Lett, 2014).
The source made the active and inactive calls. The calls are words filed in the database; no cut-off is given here.

How the values were obtained:
[1] = Protein binding in plasma (unknown origin) by equilibrium dialysis assay; type: ADME, cell-free; conditions: read-out: PPB (converted)
Procedure, shortened: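 Plasma protein binding measured by equilibrium dialysis.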

[2] = molecular target: T1, Sodium-dependent proline transporter (Homo sapiens, UniProt Q99884); assay: Inhibition of human high-affinity L-proline transporter expressed in COS1 cells by [3H]proline uptake assay; type: cell-based, COS-1
T1 sequence (Q99884 whole entry): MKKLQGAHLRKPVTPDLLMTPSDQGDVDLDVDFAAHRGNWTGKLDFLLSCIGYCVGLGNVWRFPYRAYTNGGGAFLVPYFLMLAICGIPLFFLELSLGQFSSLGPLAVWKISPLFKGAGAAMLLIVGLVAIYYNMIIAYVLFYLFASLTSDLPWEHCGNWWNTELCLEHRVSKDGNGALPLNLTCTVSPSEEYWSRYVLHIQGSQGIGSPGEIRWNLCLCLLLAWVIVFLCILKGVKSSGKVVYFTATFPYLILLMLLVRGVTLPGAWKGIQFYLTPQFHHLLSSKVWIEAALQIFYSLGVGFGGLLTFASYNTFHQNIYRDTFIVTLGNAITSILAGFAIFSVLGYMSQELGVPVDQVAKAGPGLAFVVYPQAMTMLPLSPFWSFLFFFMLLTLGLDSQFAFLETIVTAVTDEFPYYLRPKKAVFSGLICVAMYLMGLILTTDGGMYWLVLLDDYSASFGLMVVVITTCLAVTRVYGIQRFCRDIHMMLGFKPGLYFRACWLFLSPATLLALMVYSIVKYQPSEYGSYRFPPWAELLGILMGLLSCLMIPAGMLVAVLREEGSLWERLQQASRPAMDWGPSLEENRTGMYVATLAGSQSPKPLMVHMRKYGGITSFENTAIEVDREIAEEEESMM

[3] = Stability in mouse liver homogenates assessed as remaining parent compound level after 30 mins; type: ADME, tissue-based; conditions: liver homogenate, read-out: Stability
Procedure, shortened: (§1)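 Compound incubated 30 min with S9 fraction of mouse liver homogenate; parent compound remaining measured.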

[4] = Stability in mouse liver S9 fraction assessed as remaining parent compound level after 30 mins; type: ADME, subcellular; conditions: read-out: Stability; procedure, shortened: as §1
Mus musculus [5] = assay: Induction of cognitive improvement in albino C57BL/6 mouse trace conditioning model assessed as improvement in response to conditioned stimulus at 100 mg/kg, po; type: functional, organism-based; set-up: dose 100 mg/kg
Procedure, shortened: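 C57 mice (n = 13) given 100 mpk PO alongside a vehicle control group; fear conditioning with context freezing portion scored as response to conditioned stimulus; statistical comparison with vehicle by P value.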

Mus musculus [6] = assay: Toxicity in albino C57BL/6 mouse at 100 mg/kg, po; type: organism-based; set-up: dose 100 mg/kg, route oral; conditions: in vivo
[7] = Ratio of drug level in brain to plasma in albino C57BL/6 mouse at 100 mg/kg, po after 6 hrs; type: ADME, organism-based; set-up: dose 100 mg/kg, route oral; conditions: read-out: BPR
[8] = AUC (0 to infinity) in albino C57BL/6 mouse at 100 mg/kg, po; type: ADME, organism-based; set-up: time infinity, dose 100 mg/kg, route oral; conditions: plasma
Procedure, shortened: (§2)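 Single oral administration at 100 mpk to C57BL/6 albino mice; plasma exposure parameters (Tmax, Cmax, AUC) derived.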

[9] = Drug level in albino C57BL/6 mouse brain at 100 mg/kg, po after 6 hrs; type: ADME, organism-based; set-up: dose 100 mg/kg, route oral; conditions: read-out: Drug uptake
[10] = Cmax in albino C57BL/6 mouse at 100 mg/kg, po; type: ADME, organism-based; set-up: dose 100 mg/kg, route oral; conditions: in vivo; procedure, shortened: as §2
[11] = Tmax in albino C57BL/6 mouse at 100 mg/kg, po; type: ADME, organism-based; set-up: dose 100 mg/kg, route oral; conditions: in vivo; procedure, shortened: as §2
[12] = molecular target: T2, Sodium-dependent dopamine transporter (Homo sapiens, UniProt Q01959); assay: Inhibition of DAT (unknown origin) at 10 uM
Mus musculus [13] = assay: Toxicity in albino C57BL/6 mouse assessed as effect on open field trial parameters at 100 mg/kg, po; type: organism-based; set-up: dose 100 mg/kg, route oral; conditions: in vivo
[14] = Inhibition of GlyT (unknown origin); set-up: species or system Homo sapiens
[15] = molecular target: T2, Sodium-dependent dopamine transporter; assay: Inhibition of DAT (unknown origin)
Mus musculus [16] = assay: Toxicity in mouse assessed as induction of lethargy at 1 mg/kg, iv; type: organism-based; set-up: dose 1 mg/kg, route intravenous; conditions: in vivo
Procedure, shortened: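 Mice dosed IV at 1 mpk and observed for lethargy.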

hERG (KCNH2) = hERG (KCNH2) (Homo sapiens, UniProt Q12809); assay: Inhibition of human ERG at 10 uM
Sequence of hERG (KCNH2) (Q12809 whole entry): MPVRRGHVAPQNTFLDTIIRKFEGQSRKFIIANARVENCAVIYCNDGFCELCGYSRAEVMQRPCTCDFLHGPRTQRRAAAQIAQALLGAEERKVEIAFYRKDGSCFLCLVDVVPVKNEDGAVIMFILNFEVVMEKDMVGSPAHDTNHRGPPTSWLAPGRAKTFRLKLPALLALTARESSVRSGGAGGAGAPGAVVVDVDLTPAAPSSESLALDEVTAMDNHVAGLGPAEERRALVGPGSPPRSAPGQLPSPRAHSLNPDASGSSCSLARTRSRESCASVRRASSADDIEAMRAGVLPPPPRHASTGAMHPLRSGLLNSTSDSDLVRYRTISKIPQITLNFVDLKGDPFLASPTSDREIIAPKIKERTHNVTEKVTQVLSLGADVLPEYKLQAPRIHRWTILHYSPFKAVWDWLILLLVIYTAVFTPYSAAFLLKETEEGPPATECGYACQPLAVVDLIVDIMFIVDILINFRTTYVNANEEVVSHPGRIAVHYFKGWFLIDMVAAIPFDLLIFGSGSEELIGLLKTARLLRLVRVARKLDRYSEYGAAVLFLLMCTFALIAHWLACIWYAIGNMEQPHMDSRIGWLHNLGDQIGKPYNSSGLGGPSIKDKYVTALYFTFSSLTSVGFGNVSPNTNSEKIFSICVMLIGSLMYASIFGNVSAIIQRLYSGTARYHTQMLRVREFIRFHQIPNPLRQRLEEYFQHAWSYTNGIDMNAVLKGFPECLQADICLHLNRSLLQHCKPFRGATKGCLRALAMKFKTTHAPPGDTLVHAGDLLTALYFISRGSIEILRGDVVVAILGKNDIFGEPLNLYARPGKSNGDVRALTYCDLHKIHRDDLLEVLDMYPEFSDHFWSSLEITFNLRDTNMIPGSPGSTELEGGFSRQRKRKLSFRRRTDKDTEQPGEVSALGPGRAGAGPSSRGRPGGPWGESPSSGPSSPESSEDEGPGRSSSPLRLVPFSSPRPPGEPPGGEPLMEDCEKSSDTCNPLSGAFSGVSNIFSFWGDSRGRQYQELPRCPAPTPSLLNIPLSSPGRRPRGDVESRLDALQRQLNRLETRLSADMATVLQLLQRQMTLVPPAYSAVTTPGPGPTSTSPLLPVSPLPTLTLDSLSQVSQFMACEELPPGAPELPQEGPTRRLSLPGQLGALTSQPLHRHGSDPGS

T2 sequence (Q01959 whole entry): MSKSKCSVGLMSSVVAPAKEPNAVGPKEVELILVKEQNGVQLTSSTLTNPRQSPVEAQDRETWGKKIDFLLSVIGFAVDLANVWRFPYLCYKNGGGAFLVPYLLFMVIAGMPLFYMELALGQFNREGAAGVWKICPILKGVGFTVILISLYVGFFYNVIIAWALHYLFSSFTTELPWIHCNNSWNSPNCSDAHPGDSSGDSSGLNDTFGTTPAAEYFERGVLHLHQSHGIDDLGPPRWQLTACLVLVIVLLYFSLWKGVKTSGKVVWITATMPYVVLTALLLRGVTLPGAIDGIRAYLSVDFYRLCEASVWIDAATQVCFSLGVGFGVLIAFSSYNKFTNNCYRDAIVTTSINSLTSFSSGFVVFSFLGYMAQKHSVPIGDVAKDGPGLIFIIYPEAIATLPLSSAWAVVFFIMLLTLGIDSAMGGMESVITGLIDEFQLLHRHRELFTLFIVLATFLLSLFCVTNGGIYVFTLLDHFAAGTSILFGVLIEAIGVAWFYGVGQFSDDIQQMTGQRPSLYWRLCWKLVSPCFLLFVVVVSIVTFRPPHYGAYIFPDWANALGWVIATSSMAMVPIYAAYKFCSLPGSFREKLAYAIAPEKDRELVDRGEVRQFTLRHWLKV

Row | Structure (SMILES) | IC50 [2] [nM] | other results
1 | O=C(c1ccc(-c2ccccc2)cc1)N1CCN(c2ccccc2)CC1 | 1480 | –
2 | O=C(c1ccc(Oc2ccccc2)cc1)N1CCN(c2ncccn2)CC1 | 1950 | –
3 | O=C(c1ccc(OCc2ccccc2)cc1)N1CCN(c2ncccn2)CC1 | 270 | remaining at 0.5 h [3]: 45%
4 | O=C(c1ccc(-c2ccccc2C(F)(F)F)cc1)N1CCN(c2ncccn2)CC1 | 1260 | –
5 | O=C(c1ccc(-c2cccc(OC(F)(F)F)c2)cc1)N1CCN(c2ncccn2)CC1 | 73 | –
6 | Cc1ccnc(N2CCN(C(=O)c3ccc(-c4ccccc4)cc3)CC2)n1 | 270 | –
7 | O=C(c1ccc(-c2cccc(C(F)(F)F)c2)cc1)N1CCN(c2ncccn2)CC1 | 71 | –
8 | O=C(c1ccccc1-c1ccccc1)N1CCN(c2ncccn2)CC1 | 6010 | –
9 | O=C(c1ccc(-c2ccccc2)cc1)N1CCN(c2nccs2)CC1 | 146 | –
10 | O=C(c1ccc(-c2ccccc2)cc1)N1CCN(c2ccccn2)CC1 | 160 | remaining at 0.5 h [4]: 53%
11 | O=C(c1ccc(-c2ccccc2)cc1)N1CCN(c2nccc(C(F)(F)F)n2)CC1 | 2180 | –
12 | O=C(c1ccc(-c2ccccc2)cc1)N1CCN(c2cnccn2)CC1 | 1300 | –
13 | O=C(c1ccc(-c2ccccc2)cc1)N1CCN(c2cccnn2)CC1 | 5000 | –
14 | O=C(c1cccc(-c2ccccc2)c1)N1CCN(c2ncccn2)CC1 | 1880 | –
15 | O=C(c1ccc(NCc2ccccc2)cc1)N1CCN(c2ncccn2)CC1 | 870 | remaining at 0.5 h [3]: 63%; fraction unbound [1]: 0.05
16 | Cc1csc(-c2ccc(C(=O)N3CCN(c4ncccn4)CC3)cc2)c1 | 34 | –
17 | O=C(c1ccc(C2CCCCC2)cc1)N1CCN(c2ncccn2)CC1 | 7010 | –

Second part, led by results:

Row | IC50 [2] [nM] | Structure (SMILES) | other results
18 | 52 | O=C(c1ccc(-c2ccc(Cl)cc2)cc1)N1CCN(c2ncccn2)CC1 | fraction unbound [1]: 0.022
19 | 57 | C[C@@H]1CN(c2ncccn2)CCN1C(=O)c1ccc(-c2ccc(Cl)cc2)cc1 | –
20 | 21 | C[C@H]1CN(c2ncccn2)CCN1C(=O)c1ccc(-c2ccc(Cl)cc2)cc1 | –
21 | 280 | O=C(c1ccc(-c2ccccc2)cc1)N1CCN(c2ncccn2)CC1 | –
22 | 128 | O=C(O)C1CN(c2ncccn2)CCN1C(=O)c1ccc(-c2cccc(Cl)c2)cc1 (stereo not given) | –
23 | 150 | O=C(c1ccc(-c2ccc(Cl)s2)cc1)N1CCN(c2ncccn2)CC1 | –
24 | 36 | O=C(c1ccc(-c2cccc(Cl)c2)cc1)N1CC2CN(c3ncccn3)CC2C1 (stereo not given) | –
25 | 700 | CC(C)(C)C1CN(c2ncccn2)CCN1C(=O)c1ccc(-c2cccc(Cl)c2)cc1 (stereo not given) | –
26 | 53 | CC1(C)CN(c2ncccn2)CCN1C(=O)c1ccc(-c2cccc(Cl)c2)cc1 | –
27 | 24 | CC1CN(c2ncccn2)CC(C)N1C(=O)c1ccc(-c2cccc(Cl)c2)cc1 (stereo not given) | –
28 | 1340 | O=C(c1ccc(-c2cccc(Cl)c2)cc1)N1CC2CC1CN2c1ncccn1 (stereo not given) | –
29 | 34 | Cc1ccc(-c2ccc(C(=O)N3CCN(c4ncccn4)CC3)cc2)cc1 | –
30 | 61 | Cc1ccc(-c2ccc(C(=O)N3CCN(c4ncccn4)CC3)cc2)s1 | –
31 | 190 | N#Cc1ccc(-c2ccc(C(=O)N3CCN(c4ncccn4)CC3)cc2)cc1 | –
32 | 76 | O=C(c1ccc(-c2cccc(Cl)c2)cc1)N1CCN(c2ncccn2)CC1CO (stereo not given) | –
33 | 477 | CC1CN(C(=O)c2ccc(-c3ccccc3)cc2)CCN1c1ncccn1 (stereo not given) | –
34 | 27 | O=C(c1ccc(-c2cccc(Cl)c2)cc1)N1CC2CCC(C1)N2c1ncccn1 | Activity (Mus musculus [5]): inactive; remaining at 0.5 h [4]: 75%; Activity (Mus musculus [6]): Non-toxic; Kp at 6 h [7]: 1.7; AUC(0-inf) [8]: 24000 ng·h/mL; concentration at 6 h [9]: 2260 ng/mL; Cmax [10]: 4500 ng/mL; Tmax [11]: 22.8 min; inhibition [12]: inactive; Activity (Mus musculus [13]): Non-toxic
35 | 36 | O=C(c1ccc(-c2cccc(Cl)c2)cc1)N1CCN(c2ncccn2)CC1 | IC50 [14]: > 10000 nM; remaining at 0.5 h [4]: 90%; fraction unbound [1]: 0.008; IC50 [15]: 3400 nM
36 | 653 | Cc1ccccc1-c1ccc(C(=O)N2CCN(c3ncccn3)CC2)cc1 | –
37 | 77 | CCc1ccc(-c2ccc(C(=O)N3CCN(c4ncccn4)CC3)cc2)cc1 | –
38 | 230 | COc1ccc(-c2ccc(C(=O)N3CCN(c4ncccn4)CC3)cc2)cc1 | –
39 | 89 | O=C(c1ccc(-c2cccc(Cl)c2)cc1)N1CCCN(c2ncccn2)CC1 | –
40 | 190 | N#Cc1cccc(-c2ccc(C(=O)N3CCN(c4ncccn4)CC3)cc2)c1 | –
41 | 18 | O=C(c1ccc(-c2cccc(Cl)c2)cc1)N1C2CCC1CN(c1ncccn1)C2 | IC50 [14]: > 10000 nM; remaining at 0.5 h [4]: 70%; Activity (Mus musculus [16]): Toxic; inhibition at 10 µM (hERG (KCNH2)): 59%; IC50 [15]: 6100 nM
